Values belong to the molecule of their own block, whether it stands above or below them.
Experiments:
Chronic toxicity = format: in vivo; conditions: 4 weeks daily oral
VEGF = VEGF estimation by ELISA in serum and tumor lysates; format: in vivo, Nu/nu mice
[1] = Caco-2 permeability study; conditions: human, Caco-2, pH 5.8
In vitro drug release = format: physicochemical; conditions: PBS 1% Volpo pH 6.8, 37°C
In short: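 Equal drug amounts (free drug, spray-dried formulation, or physical mixture) suspended in 500 ml PBS with 1% Volpo, pH 6.8. USP type II paddle, 50 rpm, 37±0.5°C, followed over 48 h.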

A431 tumors = assay: IHC analysis of A431 tumors; format: in vivo, Nu/nu mice; conditions: untreated control 34.00±6.26
[2] = test system: A431 epidermoid carcinoma subcutaneous xenograft; assay: Anticancer study in A431 subcutaneous xenograft model; format: in vivo, Nu/nu mice; conditions: 50 mg/kg daily orally, 4 weeks; vehicle control 6663.01 ±1113.23
[3] = Oral pharmacokinetic study; format: in vivo, Sprague Dawley rats; conditions: rat
[4] = free drug; cited from earlier work
[5] = Sprague Dawley, plasma, po, 50 mg/kg

Molecule: COc1cc2ncnc(Nc3ccc(F)c(Cl)c3)c2cc1OCCCN1CCOCC1 [Gef free drug, Gefitinib]
- body weight change (Chronic toxicity): no change in the body weights
- VEGF level in serum (VEGF; serum, control 572.90±38.51): 336.40 ± 55.84 pg/mL
- VEGF level in tumor lysates (VEGF; tumor lysates, control 355.35± 49.93): 175.65±25.76 pg/mg protein
- Papp A→B at 120 min, 100 μM [1]: 0.34 ± 0.09 ×10⁻⁶ cm/s
- drug released after 48 h (In vitro drug release): 16%
- cleaved caspase 3 positive apoptotic cells/field (A431 tumors): 145.33±28.44 cells/field
- final tumor volume [2]: 3534.49±896.16 mm^3
- CL ([3]; 50 mg/kg orally): 1.9 ± 0.0408 mL/day/kg
- Vss ([3]; 50 mg/kg orally): 0.00045 ± 0.00022 L/kg
- maximum plasma concentration (approximate molar) ([3]; 50 mg/kg orally): approximately 0.55 μM
- AUC(0-inf) [3, 5]: 1340 ± 244 ng·h/mL
- Cmax [3, 5]: 248 ± 89.5 ng/mL
- MRT [3, 5]: 8.85 ± 1.83 h
- Tmax [3, 5]: 1.25 ± 0.25 h
- half-life [3, 5]: 7.46 ± 1.75 h
- aqueous solubility [4]: less than 1 mg/ml

- average permeability (paracellular control) (Caco-2 cell monolayers): < 0.15 ×10⁻⁶ cm/s
Molecule: lucifer yellow

Reference: article PMC4774891 (Pharmaceutical research, 2015)
